From PubChem
KCNQ1 act: potentiators or activators of KCNQ1 channel, primary screen, cell-based, thallium flux, high-throughput | Potassium voltage-gated channel subfamily KQT member 1 (Homo sapiens), P51787 | CHO-K1 KCNQ1, thallium flux FluxOR fluorescence; active compounds read high | B-score at 10 µM | 310,000 tested, 0.35% active;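 active = fluorescence ratio B-score, a plate-corrected score, at least three library SD, with initial intensity B-score within 5 SD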
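System: CHO-K1 cells stably expressing KCNQ1 / Medium: assay buffer for compound exposure, DMSO matched across wells / Reagent: thallium- and potassium-containing depolarizing buffer / Compound: one concentration, matched DMSO / Incubation: 20 min compound pretreatment at room temperature / Measured by: kinetic FluxOR fluorescence, 10 s baseline plus 110 s post-stimulus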
SUMO Mot1 rescue: yeast Mot1-301 growth rescue at high temperature, primary screen, SUMOylation pathway inhibitor project, S. cerevisiae, ATP luminescence, 38.5C. S. cerevisiae Mot1-301 growth rescue; percent above DMSO median, 100 means doubled. growth rescue, % at 18.8 µM. 320,000 tested, 1% active. AID 2716, 2010;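 active = every valid replicate shows activation above 250% relative to neutral control wells; inactive = the rest, any valid replicate at or below 250%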;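 note: OY570 slx delta 5 strain wells were the positive control but not used for scaling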
AI-2 QS modul: Vibrio harveyi AI-2 quorum sensing modulators, primary screen, JMH597 strain, luminescence/OD600 ratio; AID 2094, 2009; Vibrio harveyi JMH597 AI-2 luminescence/OD600 ratio, 9 h; active compounds read low; strain lacks LuxN and CqsS sensors; 0 = neutral-control median; 300,000 tested, 0.4% active; activity change, % at 7.5 µM; in the data active = activity change below about -75%, passing the limit was not always enough;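 note: luminescence divided by OD600 gain over 9 h not by final OD600 alone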
KCC2 mod: KCC2 cotransporter modulators, thallium flux, primary screen, cell-based, HEK293 KCC2, FluoZin-2 fluorescence, MLSMR; Solute carrier family 12 member 5 (Homo sapiens), Q9H2X9; KCC2 cells, thallium flux FluoZin-2 fluorescence; B-score of Tl+ flux slope (higher = more flux/activation; lower = inhibition) at 10 µM; 190,000 tested, 2.2% active; AID 1456, 2008;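 active = thallium flux slope and its plate-corrected score both differing from the plate sample mean at a set confidence after two filtering rounds, in either direction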;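 note: slope of fluorescence scaled to starting intensity during 10 to 20 s after thallium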
KCNQ1 inh: inhibitors of human KCNQ1 channel, primary screen, cell-based, thallium flux, high-throughput; AID 2642, 2010; Potassium voltage-gated channel subfamily KQT member 1 (Homo sapiens), P51787; B-score at 10 µM; 310,000 tested, 1.3% active; CHO-K1 KCNQ1, FluxOR thallium flux fluorescence; active compounds read high;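 active = compounds whose thallium flux B-score, printed positive for inhibition, exceeds three library SD while starting fluorescence stays within three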;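 note: channel opened by potassium depolarization with thallium stimulus after 20 min compound exposure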
hERG protect: hERG rescue from dofetilide block, primary screen, cell-based, CHO-hERG, FluxOR thallium flux, dofetilide IC70. Voltage-gated inwardly rectifying potassium channel KCNH2 (Homo sapiens), Q12809. dofetilide IC70 present. activation (rescue from dofetilide block), less the hit threshold, % at 10 µM. 310,000 tested, 0.51% active. AID 1511, 2009;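 active = activation above the mean of controls blocked by dofetilide plus 5 SD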;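 note: thallium influx through hERG after potassium depolarization seen as dye fluorescence rise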
Target sequence (Q12809 whole entry, looked up): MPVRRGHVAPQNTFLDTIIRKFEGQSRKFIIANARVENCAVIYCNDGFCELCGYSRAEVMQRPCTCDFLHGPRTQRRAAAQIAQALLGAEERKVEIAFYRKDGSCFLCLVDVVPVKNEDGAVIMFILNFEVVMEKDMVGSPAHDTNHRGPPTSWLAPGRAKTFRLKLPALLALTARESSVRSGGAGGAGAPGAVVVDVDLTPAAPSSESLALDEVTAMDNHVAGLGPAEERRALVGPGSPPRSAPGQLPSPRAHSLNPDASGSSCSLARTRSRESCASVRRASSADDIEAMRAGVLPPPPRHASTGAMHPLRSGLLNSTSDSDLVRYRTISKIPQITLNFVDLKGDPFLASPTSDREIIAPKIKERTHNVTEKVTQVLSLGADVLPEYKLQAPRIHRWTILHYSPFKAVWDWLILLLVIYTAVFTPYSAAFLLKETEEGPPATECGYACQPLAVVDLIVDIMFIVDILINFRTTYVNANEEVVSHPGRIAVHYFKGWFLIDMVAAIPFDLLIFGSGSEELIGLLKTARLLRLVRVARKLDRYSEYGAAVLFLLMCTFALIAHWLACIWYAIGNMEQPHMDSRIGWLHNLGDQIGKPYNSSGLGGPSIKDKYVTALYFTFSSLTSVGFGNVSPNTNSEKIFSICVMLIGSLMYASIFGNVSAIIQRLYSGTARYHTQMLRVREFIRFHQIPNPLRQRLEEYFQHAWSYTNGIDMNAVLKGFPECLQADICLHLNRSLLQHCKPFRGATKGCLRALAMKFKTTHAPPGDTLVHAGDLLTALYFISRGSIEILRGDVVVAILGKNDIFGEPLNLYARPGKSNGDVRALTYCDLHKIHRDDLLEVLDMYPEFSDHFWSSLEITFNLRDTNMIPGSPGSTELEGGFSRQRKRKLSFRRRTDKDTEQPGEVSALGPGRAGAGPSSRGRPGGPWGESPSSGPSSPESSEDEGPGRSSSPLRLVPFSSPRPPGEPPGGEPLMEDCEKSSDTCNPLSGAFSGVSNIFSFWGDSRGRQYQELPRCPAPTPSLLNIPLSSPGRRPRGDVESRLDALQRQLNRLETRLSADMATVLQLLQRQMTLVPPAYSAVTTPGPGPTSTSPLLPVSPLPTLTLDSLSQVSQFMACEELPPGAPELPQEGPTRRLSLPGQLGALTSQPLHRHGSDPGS
Active calls of the source: *; i = inactive; nt = no result shown. A selection: hits, their analogues and other compounds. The true share with any hit is near 4.2%.

SMILES | KCNQ1 act | SUMO Mot1 rescue | AI-2 QS modul | KCC2 mod | KCNQ1 inh | hERG protect
CCOC(=O)Cn1c(CN2CCN(C(c3ccccc3)c3ccccc3)CC2)nc2c1c(=O)n(C)c(=O)n2C | i | -3 | 34 | -1.2 | i | -15
Cc1ccc(C(=O)NNC(=S)Nc2cccc(Cl)c2Cl)cc1[N+](=O)[O-] | i | 26 | 3 | nt | 9* | -10
CC(C)Oc1ccc(CNC(=O)CC(c2ccccc2)c2cc(Cl)ccc2O)cc1 (stereo not drawn) | i | -4 | 42 | nt | 7* | -13
O=C(CSc1nc2ccccc2c(=O)n1-c1ccc(Cl)cc1)c1ccco1 | i | 1 | 3 | nt | i | -9
O=C(CNC(=O)c1cccc(F)c1)N/N=C/c1ccc([N+](=O)[O-])s1 | i | -8 | -148* | 0.41 | i | -2
CCCC(=O)Nc1ccccc1NC(=O)c1ccc(OCC)cc1 | i | 18 | 16 | 0.2 | i | -7
CCCn1c(=O)c2ccccc2n2c(SC(C)C(N)=O)nnc12 (stereo not drawn) | i | -2 | nt | nt | i | -15
Cn1c(=S)[nH]c2ccccc21 | i | -13 | 33 | nt | i | -4
CCOC(=O)C1CCN(CC(C)(C)NS(=O)(=O)c2ccc(Cl)cc2)CC1 | i | 338* | 9 | nt | i | -5
O=C(NCCN1CCOCC1)c1ccc(/C=C2\Sc3ccccc3N(Cc3ccccc3F)C2=O)cc1 | i | -13 | -10 | nt | 11* | -19
Oc1c(Br)cc(Br)cc1C=Nc1ccc2c(c1)OCCO2 | 14* | nt | -2 | -1.6 | i | -8
COC(=O)/C=C/C(=O)N1CCN(c2ccccc2C)CC1 | i | 439* | 9 | -0.89 | i | -15
COCCN(CCOC)c1ncc(Cl)c(C(=O)c2c(C)cc3ccccn23)n1 | i | 11 | 7 | -1.2 | i | -6
CSc1nsc2nc(=O)c(/C=C3\C=Nc4ccccc43)c(N)n12 | i | 7 | 8 | -3.1* | i | -9
CC(C)NC1=C(Cl)C(=O)c2ccccc2C1=O | i | -1 | 3 | 2.5 | i | 4.9*
Fc1ccc(-n2nnnc2-c2cnc(-c3cccs3)nc2C(F)(F)F)cc1 | i | -17 | 19 | 0.072 | i | -7
Cn1c(=O)c([N+](=O)[O-])c(Cl)c2ccccc21 | i | nt | -1 | -1.1 | 9* | -30
CC(=O)Nc1ccc(N=NN2CCOCC2)cc1 | i | -21 | -88* | -0.36 | i | -5
Clc1ccc(-[n+]2c(-c3cccc(Br)c3)[nH]c3nc4ccccc4nc32)cc1 | i | -16 | 21 | -2.5 | 10* | -11
c1ccc(-c2cnc(CSc3nnc4ccccn34)o2)cc1 | i | 11 | 52 | 0.052 | i | -6
COc1ccc(-n2c(=S)[nH]c3cc(C(=O)O)ccc3c2=O)cc1 | i | -12 | 8 | -0.55 | i | -9
COc1ccc2c(c1)CCc1c(C(=O)NC3CCCCC3)noc1-2 | i | -8 | 3 | 0.43 | i | -6
Cc1ccc(OCC(=O)NNC(=S)NC(=O)C2CCCCC2)c(C)c1 | 8* | -23 | 31 | nt | i | -5
O=C(NNC(=O)c1ccncc1)NC1CCCCC1 | i | -17 | -3 | 1.2 | i | 8.7*
Cc1cc2c(C)nc3ccccc3c2o1 | i | 4 | 23 | -0.12 | i | -13
